Assay results as given in PubChem BioAssay.
The source made the active and inactive calls.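 How the source made its calls, unless noted: active means NADPH fluorescence slope more negative than the mean of all samples by about 3 SD, 99.7% confidence; inactive means the rest.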

What was measured:
[1] = inhibitors of TNFa-induced NFkB p65 translocation, primary screen, imaging, HUVEC, MLSMR starter and 10KST1 sets (AID 438;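 active means inhibition above 20% together with a positive visual image hit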;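 further: compound added about 3h40 before a 20 min TNFalpha stimulation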;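 on inhibition: signal is the nuclear over cytoplasmic p65 intensity ratio per well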); details: HUVEC TNFa-induced p65 nuclear translocation; cell count: measured here: nuclei count (cytotoxicity indicator), at 2.08 µM; inhibition: at 2 µM, stronger effect = higher value, 0% TNFa-plus-vehicle, 100% no-TNFa wells
[2] = reduction of polyQ htt aggregates in cells – imaging, exon1htt(103Q)mCFP cells, high-content imaging, primary screen (AID 483;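 active means visual image review flags a hit and inhibition of aggregation exceeds 20%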;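 further: compound exposure lasted 3 days before fixation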;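 on nuclei count: percent of the per-plate median nuclei count of sample wells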); details: exon1htt(103Q)mCFP cell line, aggregate imaging, at 2 µM; inhibition of aggregation: stronger effect = higher value; nuclei count: measured here: cell count, toxicity
[3] = endothelial E-selectin expression blockers – imaging, HUVEC, immunofluorescence, MLSMR starter and 10KST1 sets, primary screen (AID 487;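 active means visually confirmed hit in the image check and inhibition above 20%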;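 on inhibition: signal is fraction of cell area covered by stained E-selectin grains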;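 on nuclei count: 100% = median nuclei count of all wells on the same plate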); details: HUVEC TNFalpha-induced E-selectin immunofluorescence imaging, at 2 µM; inhibition: stronger effect = higher value; nuclei count: measured here: cell number, toxicity
[4] = molecular target: Voltage-gated potassium channel subunit beta-2 (Rattus norvegicus) (UniProt P62483); experiment: inhibitors of rat Kvbeta2 reductase activity – biochemical, NADPH fluorescence, primary screen (AID 622;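 active means fluorescence slope higher than the sample average by over 3 SD, cut at about -0.22 in these data, passing the limit was not always enough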;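 further: slope of raw intensity against log time taken from 70 to 1610 s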); details: recombinant KvBeta, 4-cyanobenzaldehyde reduction, at 10 µM, stronger effect = higher value
Sequence of Voltage-gated potassium channel subunit beta-2 (Rattus norvegicus) (P62483 whole entry, looked up): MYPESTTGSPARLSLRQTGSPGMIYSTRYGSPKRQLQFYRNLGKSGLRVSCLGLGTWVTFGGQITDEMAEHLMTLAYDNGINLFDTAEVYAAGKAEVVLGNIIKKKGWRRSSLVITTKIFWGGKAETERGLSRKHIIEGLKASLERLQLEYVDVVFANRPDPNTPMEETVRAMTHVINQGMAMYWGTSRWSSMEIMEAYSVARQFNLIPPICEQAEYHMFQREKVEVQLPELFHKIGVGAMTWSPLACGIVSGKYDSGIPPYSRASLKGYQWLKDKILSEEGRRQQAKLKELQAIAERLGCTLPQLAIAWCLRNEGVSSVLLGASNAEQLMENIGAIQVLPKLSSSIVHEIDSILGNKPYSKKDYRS

[5] = molecular target: Voltage-gated potassium channel subunit beta-2 (Rattus norvegicus) (UniProt P62483); experiment: enhancers of rat Kvbeta2 NADPH turnover – biochemical, NADPH fluorescence, primary screen (AID 623); details: Recombinant KvBeta, NADPH fluorescence decrease slope, 10 min; at 10 µM; stronger effect = lower value;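 further: fluorescence intensity change per second fitted from 20 to 320 s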
[6] = molecular target: Muscarinic acetylcholine receptor M4 (Homo sapiens) (UniProt P08173); experiment: M4-linked GIRK flux change, two-sided – cell-based, HEK293 M4/GIRK, thallium flux, BTC-AM, M4 allosteric agonist project, primary screen (AID 625;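 active means fluorescence slope after compound addition differing from the mean of all tested samples at 99.7% confidence, mostly higher but some lower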;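 further: thallium influx through GIRK channels coupled to M4 in HEK293 cells with BTC-AM dye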); details: at 10 µM, actives lie on both sides
Sequence of Muscarinic acetylcholine receptor M4 (Homo sapiens) (P08173 whole entry, looked up): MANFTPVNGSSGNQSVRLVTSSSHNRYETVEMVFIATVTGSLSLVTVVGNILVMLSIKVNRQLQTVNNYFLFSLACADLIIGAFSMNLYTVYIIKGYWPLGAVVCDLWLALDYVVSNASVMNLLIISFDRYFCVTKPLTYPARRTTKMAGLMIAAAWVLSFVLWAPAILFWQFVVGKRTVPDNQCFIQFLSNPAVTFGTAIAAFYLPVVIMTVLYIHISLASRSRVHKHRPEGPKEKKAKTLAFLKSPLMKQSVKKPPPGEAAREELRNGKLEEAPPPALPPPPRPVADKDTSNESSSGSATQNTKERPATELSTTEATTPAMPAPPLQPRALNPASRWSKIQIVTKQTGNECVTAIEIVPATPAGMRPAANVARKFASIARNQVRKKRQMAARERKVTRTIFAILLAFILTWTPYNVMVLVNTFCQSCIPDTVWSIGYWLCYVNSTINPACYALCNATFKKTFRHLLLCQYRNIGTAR
Method in brief: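 Material: M4/GIRK1/GIRK2 stable HEK293 cell line. Medium: pH 7.3 thallium assay buffer. Dosing: single compound concentration, 10 µM final. Schedule: 1 h dye loading, 2 min kinetic read. Measured by: kinetic fluorescence with BTC-AM dye. Read-out: post-addition slope, 15–24 s, of baseline-normalized fluorescence. Benchmarks: carbachol and DMSO controls.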

[7] = blockers of RIG-like receptor reporter activation – cell-based, Sendai virus stimulus, luciferase, 10K MLSCN set, TLR/RLR signaling modifier project, primary screen (AID 602276;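 active means inhibition at or above 50% at 10 µM; inactive means inhibition below 50%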;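 further: firefly luciferase from ISG56 promoter only with Renilla not read in this screen; 0% = Sendai virus plus DMSO and 100% = medium plus DMSO without virus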); details: HEK293 RL24 IRF3 luciferase reporter, at 10 µM, stronger effect = higher value
[8] = TLR3 IRF3 reporter activation blockers – cell-based, poly I:C stimulus, luciferase, 10K MLSCN set, primary screen (AID 602277;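 active means inhibition of the reporter signal at or above 50%; inactive means inhibition below 50%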); details: HEK293-TLR3 RL24 IRF3 luciferase reporter, at 10 µM, stronger effect = higher value

Row | Compound | cell count [1] | inhibition [1] | inhibition of aggregation [2] | nuclei count [2] | inhibition [3] | nuclei count [3] | fluorescence slope [4] | NADPH fluorescence slope [5] | fluorescence slope [6] | inhibition [7] | inhibition [8]
1 | COC(=O)c1ccc(CSc2nc(-c3ccc(OC)cc3)nc3c2c(=O)n(C)c(=O)n3C)o1 | 487 | 8.9% (inactive) | -0.5% (inactive) | 89.2% | -5.9% (inactive) | 103% | -0.409 (inactive) | 0.000102 (inactive) | 0.00884 (inactive) | 24% (inactive) | 30.6% (inactive)
2 | COC(=O)c1ccccc1NC(=O)Cn1c(-c2nonc2N)nc2ccccc21 | 363 | 5.8% (inactive) | -2.5% (inactive) | 1.9% | -162% (inactive) | 102% | -0.537 (inactive) | -5.1e-05 (inactive) | 0.00504 (inactive) | 47.8% (inactive) | 30% (inactive)
3 | COC(=O)COc1ccc(C(=O)OC)cc1 | 384 | 5% (inactive) | 9.9% (inactive) | 100% | -33.2% (inactive) | 102% | -0.456 (inactive) | 1.1e-05 (inactive) | 0.00492 (inactive) | 6.44% (inactive) | 10.8% (inactive)
4 | COC(=O)COc1nc(C)c(Br)c(OC)n1 | 367 | 2.4% (inactive) | -14% (inactive) | 96.9% | -89.5% (inactive) | 110% | -0.615 (inactive) | -1.6e-05 (inactive) | 0.00344 (inactive) | 15.8% (inactive) | 17.1% (inactive)
5 | CCC1Cc2c(nc3c4c(nc(N5CCOCC5)c(C#N)c24)NC(C)=N3)O1 (stereo not drawn) | 657 | 0.8% (inactive) | 7.2% (inactive) | 92.3% | 43.9% (inactive) | 97.4% | -0.35 (inactive) | -1.8e-05 (inactive) | 0.00571 (inactive) | 14.3% (inactive) | 1.06% (inactive)
6 | O=C(O)c1ccc(-n2nc(C(F)(F)F)c3c2-c2ccoc2CC3)cc1 | 609 | -5.9% (inactive) | 5.8% (inactive) | 96.1% | -24.4% (inactive) | 90.9% | -0.492 (inactive) | 2.6e-05 (inactive) | 0.00488 (inactive) | 3.92% (inactive) | -5.27% (inactive)
7 | Cn1c(SCc2ccc3c(c2)OCO3)nnc1-c1ccccc1 | 344 | 9.8% (inactive) | 15.3% (inactive) | 93.9% | -72.5% (inactive) | 126% | -0.526 (inactive) | 4.8e-05 (inactive) | 0.00602 (inactive) | -9.99% (inactive) | -38.3% (inactive)
8 | CCOC(=O)C1CCN(S(=O)(=O)c2cc(Cl)c(C)cc2OC)CC1 | 441 | -9.5% (inactive) | -0.9% (inactive) | 109% | -41% (inactive) | 116% | -0.587 (inactive) | 1.4e-05 (inactive) | 0.00585 (inactive) | 19.9% (inactive) | 38.6% (inactive)
9 | O=C(Nc1nc(-c2ccc(S(=O)(=O)N3CCCCCC3)cc2)cs1)c1cccs1 | 368 | 15% (inactive) | -6.4% (inactive) | 115% | -30.6% (inactive) | 122% | -0.53 (inactive) | -2.4e-05 (inactive) | 0.0134 (active) | 10.4% (inactive) | 3.6% (inactive)
10 | FC(F)(F)c1nnc2ccc(NCn3nnc4ccccc43)nn12 | 562 | -27.6% (inactive) | 18.9% (inactive) | 85.2% | 16.1% (inactive) | 94.1% | -0.434 (inactive) | 3.1e-05 (inactive) | 0.00533 (inactive) | 12.7% (inactive) | 3.14% (inactive)
11 | COc1cc(OC)cc(C(=O)N2CCN(C(=O)c3ccc(OC)c(OC)c3)CC2)c1 | 358 | -2% (inactive) | -5.3% (inactive) | 126% | -20.6% (inactive) | 89.3% | -0.603 (inactive) | 3.5e-06 (inactive) | 0.00572 (inactive) | 4.07% (inactive) | 14.7% (inactive)
12 | Nc1cc(C(=O)O)ccc1Nc1ccc(F)c(F)c1 | 693 | -22.9% (inactive) | -0.6% (inactive) | 124% | 6.9% (inactive) | 96.9% | -0.44 (inactive) | 0.000103 (inactive) | 0.00669 (inactive) | -5.42% (inactive) | -4.51% (inactive)
13 | CN=C1CC(C)(C)CC(=O)/C1=C(/O)CCC(=O)NC | 367 | 10.4% (inactive) | 10.3% (inactive) | 104% | 50.5% (inactive) | 90.9% | -0.45 (inactive) | -1.9e-05 (inactive) | 0.00526 (inactive) | 13% (inactive) | 15.4% (inactive)
